High-throughput results deposited in PubChem by Johns Hopkins Ion Channel Center.
RGS4 block = human RGS4 inhibition. HEK293 M3R/RGS4 inducible, Fluo-4 calcium flux; hits give high values; triggered by carbachol at its EC20. actives 0.45% (n = 310,000). P49798. B-score at 10 µM;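 active = B-score, a plate-corrected calcium signal, over three deviations above library mean, with baseline fluorescence within five deviations of library mean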;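 also: RGS4 expression induced by doxycycline in cells with stable M3 receptor; B-score is computed from the integrated fluorescence ratio over baseline after carbachol; higher B-score means a larger calcium signal and so more RGS4 inhibition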
Target sequence (P49798 whole entry, looked up): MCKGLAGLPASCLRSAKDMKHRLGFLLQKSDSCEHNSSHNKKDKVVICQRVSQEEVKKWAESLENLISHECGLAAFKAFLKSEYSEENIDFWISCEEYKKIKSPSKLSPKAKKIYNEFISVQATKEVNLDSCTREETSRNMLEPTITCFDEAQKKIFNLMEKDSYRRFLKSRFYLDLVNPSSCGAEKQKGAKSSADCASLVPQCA
MrgX1 PAM = allosterically activates human MrgX1 receptor signaling; Q96LB2; MrgX1-HEK293, Fluo-4 calcium flux, FDSS; hits give high values; B-score at 10 µM; actives 0.63% (n = 310,000);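 active = plate-corrected calcium response at least 3 library SD above typical, normal starting fluorescence, not activating the receptor alone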;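 also: compound read alongside a low EC10 to EC30 dose of BAM8-22 agonist; peak minus trough fluorescence over baseline measured at the second addition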
Target sequence (Q96LB2 whole entry, looked up): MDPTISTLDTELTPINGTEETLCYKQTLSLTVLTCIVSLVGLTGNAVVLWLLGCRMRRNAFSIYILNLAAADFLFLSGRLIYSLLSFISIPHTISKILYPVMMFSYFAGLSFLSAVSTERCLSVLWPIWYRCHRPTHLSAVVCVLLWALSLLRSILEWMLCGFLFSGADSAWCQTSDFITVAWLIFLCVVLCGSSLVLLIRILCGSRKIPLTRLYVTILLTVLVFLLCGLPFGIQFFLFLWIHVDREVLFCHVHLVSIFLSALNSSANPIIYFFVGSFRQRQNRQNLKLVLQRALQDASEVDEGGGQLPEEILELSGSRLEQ
RGS4 pot = RGS4 potentiation or activation; actives 0.92% (n = 310,000); AID 463111; B-score at 10 µM; HEK293 M3R/inducible RGS4, carbachol calcium flux Fluo4; hits give low values;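 active = B-score of the integrated calcium signal more than 4 SD below the library mean, with starting fluorescence not abnormally high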;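 also: negative B-score means reduced calcium response which marks RGS4 activation or potentiation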
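Assay system: Inducible-RGS4 HEK293 cells carrying M3 receptor | Schedule: Compound preincubation 20 min at room temperature before agonist | Signal: Kinetic calcium fluorescence imaging with Fluo4-AM dye, 2 µM | Read-out basis: B score from integrated fluorescence ratio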
MrgX1 antag = blocks BAM8-22 activation of human MrgX1 receptor. B-score at 10 µM. Q96LB2. MRGX1-HEK293 calcium flux, Fluo-4, BAM8-22 antagonism; hits give low values. actives 1.3% (n = 310,000);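 active = calcium-response B-score plate-corrected more than 3 library SD below zero, starting fluorescence within 5 deviations, no agonist response on first addition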;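 also: peak minus trough fluorescence over baseline after final BAM8-22 challenge near maximal dose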
MrgX1 ag = agonists of human MrgX1 receptor. AID 588627. B-score at 10 µM. Q96LB2. MrgX1-HEK293 cells, Fluo-4 calcium fluorescence, agonist mode; hits give high values. actives 0.44% (n = 310,000);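 active = calcium response B-score plate-corrected fluorescence ratio at least 3 library SD, with starting fluorescence B-score inside 5 SD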
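Material: HEK293 cells stably expressing human MrgX1 receptor | Quantity: 15,000 cells per well | Times: Cells plated overnight, dye loaded 0.5 h 37 °C, 0.5 h room temperature | Measured by: Kinetic Fluo-4 NW fluorescence of intracellular calcium | Control set: Positive and negative controls per plate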
MrgX1 ant reconf = confirmation of human MrgX1 receptor antagonists; shares compounds with MrgX1 antag; MrgX1-HEK293, BAM8-22 calcium flux, Fluo-4; hits give low values; remaining BAM8-22 calcium response % of control (hits give low values), % at 10 µM; actives 19% (n = 2,300);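 active = remaining agonist calcium response no higher than 100% minus 3 SD of agonist-only control wells, with starting fluorescence near control levels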;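 also: agonist BAM8-22 given at a near maximal EC90 to ECmax level; peak minus minimum fluorescence divided by baseline after agonist addition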
HEK293 Ca flux = MrgX1 antagonist counter-screen hit in parental HEK293 cells. shares compounds with MrgX1 antag. Fluo-4 calcium fluorescence, FDSS. fluorescence ratio F(max-min)/F0 at 10 µM. actives 2% (n = 4,000). AID 624111;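 active = duplicate-averaged calcium fluorescence ratio at least three times the standard deviation of buffer wells, a nonspecific response in parental cells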
HEK293 Ca counter = activity in parental HEK293 cells without MrgX1 | shares compounds with MrgX1 antag | parental HEK293 calcium flux, Fluo-4 fluorescence ratio; hits give high values | fluorescence ratio F(max-min)/F0 at 10 µM | actives 0.4% (n = 4,000) | AID 624114;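 active = calcium fluorescence ratio, averaged over duplicates, at least 3 SD of the buffer-well ratio, meaning a nonspecific response in receptor-free cells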;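 also: untransfected parental HEK293 lacking MrgX1 used as counterscreen for MrgX1 allosteric activators; fluorescence change taken during the second addition on a kinetic imager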
HEK293 Ca cntr2 = activity in parental HEK293 cells lacking MrgX1 receptor. shares compounds with MrgX1 antag. actives 8.7% (n = 4,000). Fluo-4 calcium fluorescence (FDSS); hits give high values. fluorescence ratio F(max-min)/F0 at 10 µM;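 active = calcium fluorescence ratio at least three times the spread of buffer wells, meaning a non-specific response in parental cells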
Of the large screens only hits and unclear results are named; the others gave an inactive call (follow-up assays come after a bar, where shown). Sampled rows, rich in hits. Any-hit rate of the full collection: about 3.5%.

COc1ccc(NC(=O)NCc2cccnc2)cc1	MrgX1 antag -7.6 | MrgX1 ant reconf inactive | HEK293 Ca flux inactive | HEK293 Ca counter inactive | HEK293 Ca cntr2 inactive
Cc1nnc(SCCn2c(N3CC(C)CC(C)C3)nc3c2c(=O)n(C)c(=O)n3C)s1 (stereo not drawn)	none (no result: MrgX1 PAM, MrgX1 antag, MrgX1 ag)
COc1cc(OC)cc(C(=O)NC2CCN(Cc3nnnn3Cc3ccc(F)cc3)CC2)c1	none
Nc1c(C(=O)NC2CCCC2)sc2nc(-c3cccs3)ccc12	MrgX1 antag -4.7 | MrgX1 ant reconf inactive | HEK293 Ca flux inactive | HEK293 Ca counter inactive | HEK293 Ca cntr2 inactive
O=C1Nc2ccccc2/C1=C/c1ccccc1Cl	none
Cc1ccccc1NC(=O)Cc1nc(CCl)cs1	MrgX1 antag -5.4 | MrgX1 ant reconf inactive | HEK293 Ca flux inactive | HEK293 Ca counter inactive | HEK293 Ca cntr2 inactive
CCn1nnc2cc(C(=O)Nc3cc(OC)cc(OC)c3)ccc21	MrgX1 antag -8.7 | MrgX1 ant reconf inactive | HEK293 Ca flux inactive | HEK293 Ca counter inactive | HEK293 Ca cntr2 inactive
NC(=O)CC(NC(=O)c1cccc(Br)c1)c1ccc(NC2CCN(Cc3ccccc3)CC2)c([N+](=O)[O-])c1 (stereo not drawn)	none
CCOC(=O)C1=C(COC(=O)C2CC(=O)N(c3ccc(C)cc3)C2)NC(=O)NC1C (stereo not drawn)	MrgX1 antag -5.77 | MrgX1 ant reconf inactive | HEK293 Ca flux inactive | HEK293 Ca counter inactive | HEK293 Ca cntr2 inactive
CC(NC(=O)CSc1cccc(C(F)(F)F)c1)c1ccccc1 (stereo not drawn)	none
O=C(O)c1ccc(-c2nc(-c3ccc(Cl)cc3Cl)cs2)cc1	none
S=C(NCc1ccncc1)Nc1ccc(Br)cc1Cl	MrgX1 antag -6.3 | MrgX1 ant reconf 68% | HEK293 Ca flux inactive | HEK293 Ca counter inactive | HEK293 Ca cntr2 inactive
CC(C)c1ccc(C(=O)NCCCN2CCOCC2)cc1	none
CCOC(=O)c1sc(-c2ccc(C(F)(F)F)cc2)nc1O	MrgX1 antag -5.7 | MrgX1 ant reconf 59% | HEK293 Ca flux inactive | HEK293 Ca counter inactive | HEK293 Ca cntr2 inactive
CCc1ccc(NC(=O)CS(=O)CC(=O)NCC2OCCc3ccccc32)cc1 (stereo not drawn)	none
COC(=O)c1cccc(Nc2ncnc3sccc23)c1	MrgX1 antag -4.5 | MrgX1 ant reconf inactive | HEK293 Ca flux inactive | HEK293 Ca counter inactive | HEK293 Ca cntr2 inactive
NC(=O)C1CCN(CC(=O)Nc2cccc(C(=O)Nc3cccc(C(F)(F)F)c3)c2)CC1	MrgX1 antag -7 | MrgX1 ant reconf 84% | HEK293 Ca flux inactive | HEK293 Ca counter inactive | HEK293 Ca cntr2 inactive
O=C(CCCSc1nc2ccccc2[nH]1)NCc1ccco1	none
CCOC(=O)Nc1ccc2c(CN3CCN(S(=O)(=O)c4ccccc4)CC3)cc(=O)oc2c1	none
CCN(CC)C(=O)CSc1nc(N)c2c3c(sc2n1)CC(C)CC3 (stereo not drawn)	none
S=C(NCCc1ccccn1)Nc1cc(Cl)cc(Cl)c1	MrgX1 antag -4.5 | MrgX1 ant reconf 81% | HEK293 Ca flux inactive | HEK293 Ca counter inactive | HEK293 Ca cntr2 inactive
COc1ccc(/C=N/NC(=O)COc2cccc3cccnc23)cc1OC	none
CC(NC(=O)C1CSC2(C)CCC(=O)N12)c1ccccc1Cl (stereo not drawn)	none
COc1ccc(N2C(=O)[C@H]3[C@@H](C2=O)C2c4ccccc4C=NN2[C@H]3C(=O)C(C)(C)C)cc1 (stereo partly drawn)	none
CN1C(=O)CC(N2CCN(CC(N)=O)CC2)C1=O (stereo not drawn)	MrgX1 antag -5.6 | MrgX1 ant reconf inactive | HEK293 Ca flux inactive | HEK293 Ca counter inactive | HEK293 Ca cntr2 inactive
